Compound activity as filed in PubChem BioAssay.
RGS4 pot: RGS4 potentiation or activation | HEK293 M3R/inducible RGS4, carbachol calcium flux Fluo4; stronger effect = lower value | hit rate 0.92% among 310,000 | B-score at 10 µM;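 active = B-score of the integrated calcium signal more than 4 SD below the library mean, with starting fluorescence not abnormally high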;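 also: negative B-score means reduced calcium response which marks RGS4 activation or potentiation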
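System: HEK293 FlpIn-TREx cells, stable M3R, doxycycline-inducible RGS4. Timing: overnight RGS4 induction, 30 min dye load 37 °C, 20 min compound RT. Also added: carbachol, ECmax concentration. Measured by: Fluo4 fluorescence kinetic imaging of calcium. Evaluation: integrated calcium ratio converted to B score.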
MrgX1 PAM: allosterically activates human MrgX1 receptor signaling. MrgX1-HEK293, Fluo-4 calcium flux, FDSS; stronger effect = higher value. B-score at 10 µM. hit rate 0.63% among 310,000;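 active = plate-corrected calcium response at least 3 library SD above typical, normal starting fluorescence, not activating the receptor alone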;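 also: compound read alongside a low EC10 to EC30 dose of BAM8-22 agonist; peak minus trough fluorescence over baseline measured at the second addition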
RGS4 block: human RGS4 inhibition; P49798; HEK293 M3R/RGS4 inducible, Fluo-4 calcium flux; stronger effect = higher value; triggered by carbachol at its EC20; B-score at 10 µM; hit rate 0.45% among 310,000;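 active = B-score, a plate-corrected calcium signal, over three deviations above library mean, with baseline fluorescence within five deviations of library mean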;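 also: RGS4 expression induced by doxycycline in cells with stable M3 receptor; B-score is computed from the integrated fluorescence ratio over baseline after carbachol; higher B-score means a larger calcium signal and so more RGS4 inhibition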
Target sequence (P49798 whole entry, looked up): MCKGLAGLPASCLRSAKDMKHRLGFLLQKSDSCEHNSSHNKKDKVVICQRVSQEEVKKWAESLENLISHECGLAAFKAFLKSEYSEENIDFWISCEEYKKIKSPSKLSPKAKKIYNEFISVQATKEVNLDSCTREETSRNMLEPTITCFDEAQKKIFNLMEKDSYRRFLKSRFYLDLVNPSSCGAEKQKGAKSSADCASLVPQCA
PHOSPHO1 inh: PHOSPHO1 (human) inhibition; Q8TCT1; recombinant PHOSPHO1, absorbance phosphatase assay; inhibition, % at 13.3 µM; hit rate 1.1% among 290,000; AID 1565; in the data active = inhibition above about 60%
Target sequence (Q8TCT1 whole entry, looked up): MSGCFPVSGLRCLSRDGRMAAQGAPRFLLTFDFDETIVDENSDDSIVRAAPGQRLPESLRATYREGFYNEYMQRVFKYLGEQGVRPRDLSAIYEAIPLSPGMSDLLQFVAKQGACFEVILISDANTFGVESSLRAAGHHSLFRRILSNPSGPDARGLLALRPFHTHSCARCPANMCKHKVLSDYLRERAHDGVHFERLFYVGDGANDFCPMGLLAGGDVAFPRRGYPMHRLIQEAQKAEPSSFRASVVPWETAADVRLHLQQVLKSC
MrgX1 agonist: activates human MrgX1 receptor signaling; Q96LB2; MrgX1-HEK293 cells, Fluo-4 calcium fluorescence, agonist mode; stronger effect = higher value; B-score at 10 µM; hit rate 0.44% among 310,000; AID 588627;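 active = calcium response B-score plate-corrected fluorescence ratio at least 3 library SD, with starting fluorescence B-score inside 5 SD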
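times = overnight plating, then 30 min 37 °C plus 30 min room-temperature dye loading | assay system = stable human MrgX1 HEK293 cell line | input = fifteen thousand cells per well | signal = kinetic calcium dye fluorescence, Fluo-4 NW | dosing = compound delivered in addition one of three | read-out = B-scored fluorescence response ratio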
MrgX1 antag: antagonists of human MrgX1 receptor; Q96LB2; MRGX1-HEK293 calcium flux, Fluo-4, BAM8-22 antagonism; stronger effect = lower value; B-score at 10 µM; hit rate 1.3% among 310,000;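 active = calcium-response B-score plate-corrected more than 3 library SD below zero, starting fluorescence within 5 deviations, no agonist response on first addition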;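 also: peak minus trough fluorescence over baseline after final BAM8-22 challenge near maximal dose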
Starred values were filed as active, the others as inactive; i = inactive; x = not tested or not shown. Shown are actives, neighbours in structure and some others; about 4.5% of the full set was active somewhere.

SMILES	RGS4 pot	MrgX1 PAM	RGS4 block	PHOSPHO1 inh	MrgX1 agonist	MrgX1 antag
COc1cc(C(=O)N/C(=C\c2cn(S(=O)(=O)N(C)C)c3ccccc23)C(=O)N2CCCC2)cc(OC)c1OC	i	i	i	29.3	i	i
COc1ccc(NS(=O)(=O)c2ccc(O)c(NC(=O)c3ccc(S(=O)(=O)N4CCCCCC4)cc3)c2)cc1	-7.76*	i	i	-4.0	i	i
CCN1CCCC1CNCc1cccc(OC)c1OCc1ccccc1 (stereo not drawn)	i	i	i	-49.0	i	i
COc1ccccc1C(CNC(=O)c1ccc(-c2ccccc2Cl)o1)N1CCCC1 (stereo not drawn)	-7.06*	i	i	x	i	i
Cc1ccc(OCC(=O)Nc2ccon2)c([N+](=O)[O-])c1	i	i	i	-16.3	i	i
CCc1ccc(N=C2NC(=O)/C(=C/c3cc(OC)c(O)c(OC)c3)S2)cc1	i	i	i	9.7	i	-7.63*
CC(SC1=NCCN1S(=O)(=O)c1ccccc1)c1ccccc1 (stereo not drawn)	i	i	i	61.0*	i	i
COc1cccc(CN(C)C(=O)c2cc(-c3cccs3)nc3ccccc23)c1	-9.1*	i	i	33.5	i	i
COc1ccc2cc3c(N)c(C(=O)N4CCCC4)sc3nc2c1	i	i	i	-16.3	i	i
Cc1cc(NC(=O)CSc2nnc(-c3cccnc3)n2N)no1	i	i	i	73.6*	i	i
O=C(/C=C/c1cccs1)NC(=S)Nc1ccccc1	i	i	i	-4.9	i	i
Cc1ccc(C2C3=C(CCCC3=O)Nc3[nH]c(=S)[nH]c(=O)c32)cc1 (stereo not drawn)	i	i	i	102.5*	i	i
O=C(N/N=C/c1ccc[nH]1)c1cc2ccccc2cc1O	i	i	i	8.7	i	i
COCCn1c(-c2ccc(OC)cc2)c(-c2ccc(OC)cc2)oc1=O	i	i	i	15.9	i	i
Cc1cccc2cc3c(nc12)SC(=NCC1CCCO1)N(Cc1ccco1)C3 (stereo not drawn)	i	i	i	73.5*	i	i
O=C(Oc1csc(=S)n1C(=O)c1ccccc1)c1ccccc1	i	i	i	83.3*	i	i
COc1cc(CNCCCN2CCOCC2)cc(Cl)c1OCC(=O)NC(C)(C)C	i	i	i	x	i	i
CCCC(=O)C1=C(O)C(C(=O)OC)C(C)(C)CC1=Nc1cccc2ccccc12 (stereo not drawn)	i	8.07*	i	1.1	i	i
COc1ccc(-c2nc(-c3ccccc3)c(-c3cccs3)[nH]2)cc1OC	i	i	i	34.9	i	i
COc1ccccc1OCCC(=O)OCC(=O)NC(C)c1ccccc1 (stereo not drawn)	i	i	i	-6.2	i	-6.14*
O=[N+]([O-])c1ccc(Nc2nc(N/N=C\c3ccc4c(c3)OCO4)nc(N3CCCCC3)n2)cc1	i	i	i	32.3	i	-4.55*
CC(C)c1ccc(C(=O)NNC(=O)c2ccncc2)cc1	i	i	i	28.0	i	i
Cc1ccc(SCc2cc(=O)c3c(=O)n(-c4ccccc4)[nH]c3[nH]2)cc1	i	i	i	42.1	i	i
CCOc1ccccc1Oc1cn[nH]c1-c1ccc(O)cc1O	i	i	i	38.1	i	i
CCOc1cc(C2CC(=O)N3CN(C4CCCCC4)CSC3=C2C#N)ccc1O (stereo not drawn)	i	i	i	42.3	i	i
SMILES	RGS4 pot	MrgX1 PAM	RGS4 block	PHOSPHO1 inh	MrgX1 agonist	MrgX1 antag
O=C(O)c1ccc(N2C(=O)/C(=C/c3ccc(-c4ccc([N+](=O)[O-])cc4)o3)C=C2c2ccccc2)cc1	-6.96*	i	i	16.1	i	i
Cc1cc(=O)[nH]c2ccc(S(=O)(=O)NCc3ccccc3)cc12	i	i	i	62.8*	i	i
COc1ccc(-n2cc(CNC3CCN(C)CC3)c(-c3cccc(F)c3)n2)cc1	i	i	i	10.9	i	i
c1ccc(-c2nc(Sc3ncnc4c3cnn4-c3ccccc3)n[nH]2)cc1	i	i	i	87.0*	i	i
Cc1cc(NC(=O)Cc2ccccc2)ccc1NC(=O)c1cccs1	i	i	i	43.6	i	i
COc1ccc(-c2csc(NC(=O)c3ccccc3C(=O)O)n2)cc1	i	i	i	-18.3	i	i
CCC1(C)Cc2ccccc2-c2nc(NN)[nH]c(=O)c21 (stereo not drawn)	i	i	i	47.9	i	i
